{"source": "paper PMC2885802", "about": "(Current radiopharmaceuticals, 2010)", "key": {"[1]": {"test_system": "αvβ3", "conditions": "αvβ3 antagonist; not measured here, no ref given; cited from earlier work"}, "[2]": {"conditions": "guanidino group of IAC; ref not given; cited from earlier work"}, "[3]": {"experiment": "Stability study in mouse serum", "type": "in vitro ADME", "conditions": "37 °C; for % of 99mTc radioactivity associated with 99mTcO4−1: mouse serum, 18 h; for % intact when incubated in serum: 18 hrs", "method_in_brief": "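Purified 99mTc-labeled test compound (116 μCi, 4.29 MBq) was added to mouse serum containing 0.04% sodium azide, buffered with sodium phosphate pH 7.2, and held at 37 °C. Timed aliquots went to size-exclusion HPLC (TSK G3000SWXL; 0.067 M sodium phosphate/0.10 M KCl, pH 6.8; 1.0 ml/min) with UV and online radioactivity detection. Intact, protein-bound and 99mTcO4− fractions were measured; N ≥ 3.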"}, "[4]": {"molecular_target": "human integrin αvβ3 (Homo sapiens, UniProt P05106+P06756)", "sequence (P06756 31-889 limits assumed)": "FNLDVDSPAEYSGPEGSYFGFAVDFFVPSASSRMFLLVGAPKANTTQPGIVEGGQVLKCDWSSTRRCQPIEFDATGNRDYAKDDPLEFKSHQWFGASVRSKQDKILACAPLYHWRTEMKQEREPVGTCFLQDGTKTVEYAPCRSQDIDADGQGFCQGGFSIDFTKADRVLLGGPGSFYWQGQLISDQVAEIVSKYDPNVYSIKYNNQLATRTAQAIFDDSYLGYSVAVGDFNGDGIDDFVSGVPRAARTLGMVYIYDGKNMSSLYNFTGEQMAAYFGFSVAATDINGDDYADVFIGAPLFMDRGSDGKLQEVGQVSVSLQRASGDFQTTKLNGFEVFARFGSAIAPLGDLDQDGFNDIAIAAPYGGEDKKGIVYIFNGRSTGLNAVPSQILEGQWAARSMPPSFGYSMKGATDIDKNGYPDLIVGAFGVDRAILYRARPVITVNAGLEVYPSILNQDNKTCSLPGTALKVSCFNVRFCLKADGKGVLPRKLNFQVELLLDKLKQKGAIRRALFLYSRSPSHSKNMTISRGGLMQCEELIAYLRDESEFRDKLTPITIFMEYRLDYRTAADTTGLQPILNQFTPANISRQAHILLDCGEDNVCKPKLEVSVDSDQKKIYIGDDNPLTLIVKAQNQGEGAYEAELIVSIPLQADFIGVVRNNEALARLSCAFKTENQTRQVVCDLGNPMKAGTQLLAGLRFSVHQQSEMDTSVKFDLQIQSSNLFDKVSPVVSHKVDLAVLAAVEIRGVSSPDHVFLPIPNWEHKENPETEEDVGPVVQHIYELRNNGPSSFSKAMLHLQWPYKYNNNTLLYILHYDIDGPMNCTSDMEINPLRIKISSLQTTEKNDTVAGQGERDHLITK", "sequence (P06756 891-1048 partner limits assumed)": "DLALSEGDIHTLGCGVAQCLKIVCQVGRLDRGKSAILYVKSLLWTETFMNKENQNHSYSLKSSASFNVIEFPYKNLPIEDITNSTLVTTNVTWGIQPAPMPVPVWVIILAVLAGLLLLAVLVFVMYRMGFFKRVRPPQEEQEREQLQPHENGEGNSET", "sequence (P05106 27-788)": "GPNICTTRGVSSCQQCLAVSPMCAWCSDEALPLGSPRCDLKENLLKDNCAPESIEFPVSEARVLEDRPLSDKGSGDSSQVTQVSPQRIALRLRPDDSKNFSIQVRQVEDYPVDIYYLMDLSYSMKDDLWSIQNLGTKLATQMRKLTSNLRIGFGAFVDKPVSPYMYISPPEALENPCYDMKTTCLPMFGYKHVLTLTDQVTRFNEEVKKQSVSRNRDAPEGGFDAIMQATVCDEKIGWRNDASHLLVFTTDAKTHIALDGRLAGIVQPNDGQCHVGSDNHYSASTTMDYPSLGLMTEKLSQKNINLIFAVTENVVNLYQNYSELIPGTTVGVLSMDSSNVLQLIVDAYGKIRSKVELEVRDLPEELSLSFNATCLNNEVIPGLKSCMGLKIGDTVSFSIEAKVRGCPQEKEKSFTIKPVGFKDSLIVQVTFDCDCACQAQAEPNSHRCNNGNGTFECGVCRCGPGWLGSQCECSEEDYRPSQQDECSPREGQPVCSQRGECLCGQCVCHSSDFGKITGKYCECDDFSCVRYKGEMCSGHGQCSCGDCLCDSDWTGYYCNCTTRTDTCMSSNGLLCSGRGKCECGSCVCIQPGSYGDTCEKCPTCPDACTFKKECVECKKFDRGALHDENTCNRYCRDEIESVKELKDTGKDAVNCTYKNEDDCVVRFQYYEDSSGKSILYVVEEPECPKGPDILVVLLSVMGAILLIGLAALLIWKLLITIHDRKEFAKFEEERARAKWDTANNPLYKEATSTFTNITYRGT", "experiment": "Receptor-binding assay", "conditions": "0.8 μM αvβ3, 37 °C, 3 hrs, n = 4", "method_in_brief": "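Purified 99mTc-labeled test compound (1.1×10^6 cpm, <2.5 pmol) was incubated with 2.6 to 51.2 pmol human integrin αvβ3 in PBS pH 7.2 at 37 °C for 3 hrs. Non-specific binding was taken with a 250-fold molar excess of unlabeled antagonist. Bound (7 min) and free (15 min) label were separated by size-exclusion HPLC (TSK G3000SWXL).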"}, "[5]": {"test_system": "receptor-positive M21 human melanoma xenografts", "experiment": "Biodistribution study in nude mice bearing M21 xenografts", "type": "in vivo", "conditions": "for tumor uptake with co-injection of antagonist: co-injection of 200 μg unlabeled IA; for tumor uptake: 1 h after i.v. injection; for excretion route: inferred from whole-body retention", "method_in_brief": "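Athymic nude mice carried s.c. right-flank xenografts from 3 × 10^6 M21 cells (grown in RPMI 1640, 10% FBS, 1% penicillin-streptomycin, 5% CO2). At about 200 mm3 tumor size, mice received i.v. 99mTc-labeled test compound (6.25 μCi, 0.231 MBq/6 pmol in PBS with 1% BSA). They were euthanized at set times for tissue %ID/g and tumor-to-organ ratios; n=4~15 per time point.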"}, "[6]": {"experiment": "Stability in PBS", "type": "physicochemical", "conditions": "18-h period of incubation"}}}
{"compound": "CC(C)(CN)CNC(=O)NCCS(=O)(=O)N[C@@H](CNC(=O)c1ccc(OCCNC2=NCCCN2)cc1)C(=O)O.Cl", "note": "[IAC, 4-[2-(3,4,5,6-tetrahydropyrimidin-2-ylamino)-ethyloxy]benzoyl-2-(S)-[N-(3-aminoneopenta-1-carbamyl)]-aminoethylsulfonylamino-β-alanine hydrochloride]", "values": [{"measurement": "IC50", "setting": "[1]", "result": 2.94, "unit": "nM"}, {"measurement": "pKa", "setting": "[2]", "result": "~ 12"}]}
{"compound": "^99mTc EDDA2/HYNIC-IAC [P1]", "values": [{"measurement": "% of 99mTc radioactivity associated with 99mTcO4−1", "setting": "[3]", "result": 3, "unit": "%"}, {"measurement": "% intact when incubated in serum", "setting": "[3]", "result": 84, "unit": "%"}, {"measurement": "receptor-bindability (% bound to αvβ3)", "setting": "[4]", "result": "78.02 ± 13.48", "unit": "%"}, {"measurement": "tumor uptake value over time", "setting": "[5]; 4-h period", "result": "remained relatively unchanged"}, {"measurement": "Tumor-to-organ ratio, Blood", "setting": "[5]; 0.3 h", "result": "0.90±0.20"}, {"measurement": "Tumor-to-organ ratio, Bone", "setting": "[5]; 0.3 h", "result": "1.29±0.23"}, {"measurement": "Tumor-to-organ ratio, Heart", "setting": "[5]; 0.3 h", "result": "1.91±0.43"}, {"measurement": "Tumor-to-organ ratio, Intestine", "setting": "[5]; 0.3 h", "result": "0.66±0.07"}, {"measurement": "Tumor-to-organ ratio, Kidney", "setting": "[5]; 0.3 h", "result": "0.51±0.12"}, {"measurement": "Tumor-to-organ ratio, Liver", "setting": "[5]; 0.3 h", "result": "0.72±0.12"}, {"measurement": "Tumor-to-organ ratio, Lung", "setting": "[5]; 0.3 h", "result": "0.72±0.10"}, {"measurement": "Tumor-to-organ ratio, Muscle", "setting": "[5]; 0.3 h", "result": "3.04±0.68"}, {"measurement": "Tumor-to-organ ratio, Spleen", "setting": "[5]; 0.3 h", "result": "0.71±0.07"}, {"measurement": "Tumor-to-organ ratio, Stomach", "setting": "[5]; 0.3 h", "result": "0.54±0.13"}, {"measurement": "Tumor-to-organ ratio, Blood", "setting": "[5]; 1 h", "result": "1.38±0.48"}, {"measurement": "Tumor-to-organ ratio, Bone", "setting": "[5]; 1 h", "result": "2.12±1.17"}, {"measurement": "Tumor-to-organ ratio, Heart", "setting": "[5]; 1 h", "result": "2.48±0.75"}, {"measurement": "Tumor-to-organ ratio, Intestine", "setting": "[5]; 1 h", "result": "0.60±0.19"}, {"measurement": "Tumor-to-organ ratio, Kidney", "setting": "[5]; 1 h", "result": "0.75±0.28"}, {"measurement": "Tumor-to-organ ratio, Liver", "setting": "[5]; 1 h", "result": "0.89±0.27"}, {"measurement": "Tumor-to-organ ratio, Lung", "setting": "[5]; 1 h", "result": "1.19±0.43"}, {"measurement": "Tumor-to-organ ratio, Muscle", "setting": "[5]; 1 h", "result": "6.11±1.80"}, {"measurement": "Tumor-to-organ ratio, Spleen", "setting": "[5]; 1 h", "result": "1.36±0.38"}, {"measurement": "Tumor-to-organ ratio, Stomach", "setting": "[5]; 1 h", "result": "0.40±0.20"}, {"measurement": "whole-body retention", "setting": "[5]; 1 h", "result": "39.58 ± 2.91", "unit": "% ID"}, {"measurement": "effect of unlabeled IA co-injection on tumor uptake", "setting": "[5]; 1 h, 0, 10 and 200 μg unlabeled IA", "result": "blocked by unlabeled IA in a concentration dependent manner"}, {"measurement": "tumor uptake with co-injection of antagonist", "setting": "[5]; 1 h", "result": "0.68 ± 0.06", "unit": "% ID/g"}, {"measurement": "tumor uptake", "setting": "[5]", "result": "3.17±0.52", "unit": "% ID/g"}, {"measurement": "Tumor-to-organ ratio, Blood", "setting": "[5]; 2 h", "result": "2.19±0.18"}, {"measurement": "Tumor-to-organ ratio, Bone", "setting": "[5]; 2 h", "result": "2.46±0.19"}, {"measurement": "Tumor-to-organ ratio, Heart", "setting": "[5]; 2 h", "result": "3.23±0.48"}, {"measurement": "Tumor-to-organ ratio, Intestine", "setting": "[5]; 2 h", "result": "0.57±0.07"}, {"measurement": "Tumor-to-organ ratio, Kidney", "setting": "[5]; 2 h", "result": "0.85±0.08"}, {"measurement": "Tumor-to-organ ratio, Liver", "setting": "[5]; 2 h", "result": "1.02±0.12"}, {"measurement": "Tumor-to-organ ratio, Lung", "setting": "[5]; 2 h", "result": "1.50±0.09"}, {"measurement": "Tumor-to-organ ratio, Muscle", "setting": "[5]; 2 h", "result": "4.68±0.31"}, {"measurement": "Tumor-to-organ ratio, Spleen", "setting": "[5]; 2 h", "result": "1.30±0.12"}, {"measurement": "Tumor-to-organ ratio, Stomach", "setting": "[5]; 2 h", "result": "0.43±0.11"}, {"measurement": "Tumor-to-organ ratio, Blood", "setting": "[5]; 4 h", "result": "17.11±5.18"}, {"measurement": "Tumor-to-organ ratio, Bone", "setting": "[5]; 4 h", "result": "4.78±1.07"}, {"measurement": "Tumor-to-organ ratio, Heart", "setting": "[5]; 4 h", "result": "7.62±1.99"}, {"measurement": "Tumor-to-organ ratio, Intestine", "setting": "[5]; 4 h", "result": "0.46±0.15"}, {"measurement": "Tumor-to-organ ratio, Kidney", "setting": "[5]; 4 h", "result": "1.22±0.32"}, {"measurement": "Tumor-to-organ ratio, Liver", "setting": "[5]; 4 h", "result": "1.59±0.72"}, {"measurement": "Tumor-to-organ ratio, Lung", "setting": "[5]; 4 h", "result": "2.47±0.49"}, {"measurement": "Tumor-to-organ ratio, Muscle", "setting": "[5]; 4 h", "result": "7.84±1.78"}, {"measurement": "Tumor-to-organ ratio, Spleen", "setting": "[5]; 4 h", "result": "2.83±0.81"}, {"measurement": "Tumor-to-organ ratio, Stomach", "setting": "[5]; 4 h", "result": "1.53±0.80"}, {"measurement": "whole-body retention", "setting": "[5]; 4 h", "result": "27.25 ± 3.67", "unit": "% ID"}, {"measurement": "excretion route", "setting": "[5]", "result": "excreted primarily via the renal system"}, {"measurement": "stability in PBS", "setting": "[6]", "result": "stable"}]}
{"compound": "^99mTc PDA (tricin)/HYNIC-IAC [P2]", "values": [{"measurement": "% of 99mTc radioactivity associated with 99mTcO4−1", "setting": "[3]", "result": 9, "unit": "%"}, {"measurement": "% intact when incubated in serum", "setting": "[3]", "result": 77, "unit": "%"}, {"measurement": "receptor-bindability (% bound to αvβ3)", "setting": "[4]", "result": "51.05 ± 14.05", "unit": "%"}, {"measurement": "accumulation in liver and intestine compared with P1", "setting": "[5]; 4-h period", "result": "significantly higher accumulation"}, {"measurement": "Tumor-to-organ ratio, Blood", "setting": "[5]; 1 h", "result": "1.83±0.16"}, {"measurement": "Tumor-to-organ ratio, Bone", "setting": "[5]; 1 h", "result": "1.48±0.37"}, {"measurement": "Tumor-to-organ ratio, Heart", "setting": "[5]; 1 h", "result": "2.64±0.36"}, {"measurement": "Tumor-to-organ ratio, Intestine", "setting": "[5]; 1 h", "result": "0.15±0.01"}, {"measurement": "Tumor-to-organ ratio, Kidney", "setting": "[5]; 1 h", "result": "0.62±0.05"}, {"measurement": "Tumor-to-organ ratio, Liver", "setting": "[5]; 1 h", "result": "0.46±0.27"}, {"measurement": "Tumor-to-organ ratio, Lung", "setting": "[5]; 1 h", "result": "0.83±0.22"}, {"measurement": "Tumor-to-organ ratio, Muscle", "setting": "[5]; 1 h", "result": "3.85±1.64"}, {"measurement": "Tumor-to-organ ratio, Spleen", "setting": "[5]; 1 h", "result": "1.09±0.15"}, {"measurement": "Tumor-to-organ ratio, Stomach", "setting": "[5]; 1 h", "result": "0.40±0.12"}, {"measurement": "whole-body retention", "setting": "[5]; 1 h", "result": "57.84 ± 5.15", "unit": "% ID"}, {"measurement": "tumor uptake with co-injection of antagonist", "setting": "[5]; 1 h", "result": "0.96 ± 0.30", "unit": "% ID/g"}, {"measurement": "tumor uptake", "setting": "[5]", "result": "2.13±0.17", "unit": "% ID/g"}, {"measurement": "Tumor-to-organ ratio, Blood", "setting": "[5]; 2 h", "result": "2.58±0.25"}, {"measurement": "Tumor-to-organ ratio, Bone", "setting": "[5]; 2 h", "result": "2.73±0.54"}, {"measurement": "Tumor-to-organ ratio, Heart", "setting": "[5]; 2 h", "result": "3.85±0.57"}, {"measurement": "Tumor-to-organ ratio, Intestine", "setting": "[5]; 2 h", "result": "0.11±0.02"}, {"measurement": "Tumor-to-organ ratio, Kidney", "setting": "[5]; 2 h", "result": "0.81±0.07"}, {"measurement": "Tumor-to-organ ratio, Liver", "setting": "[5]; 2 h", "result": "0.45±0.30"}, {"measurement": "Tumor-to-organ ratio, Lung", "setting": "[5]; 2 h", "result": "1.34±0.51"}, {"measurement": "Tumor-to-organ ratio, Muscle", "setting": "[5]; 2 h", "result": "5.75±1.56"}, {"measurement": "Tumor-to-organ ratio, Spleen", "setting": "[5]; 2 h", "result": "1.95±0.27"}, {"measurement": "Tumor-to-organ ratio, Stomach", "setting": "[5]; 2 h", "result": "0.29±0.09"}, {"measurement": "Tumor-to-organ ratio, Blood", "setting": "[5]; 4 h", "result": "3.15±0.25"}, {"measurement": "Tumor-to-organ ratio, Bone", "setting": "[5]; 4 h", "result": "3.76±1.36"}, {"measurement": "Tumor-to-organ ratio, Heart", "setting": "[5]; 4 h", "result": "3.88±0.90"}, {"measurement": "Tumor-to-organ ratio, Intestine", "setting": "[5]; 4 h", "result": "0.07±0.00"}, {"measurement": "Tumor-to-organ ratio, Kidney", "setting": "[5]; 4 h", "result": "0.78±0.04"}, {"measurement": "Tumor-to-organ ratio, Liver", "setting": "[5]; 4 h", "result": "0.40±0.17"}, {"measurement": "Tumor-to-organ ratio, Lung", "setting": "[5]; 4 h", "result": "2.71±0.95"}, {"measurement": "Tumor-to-organ ratio, Muscle", "setting": "[5]; 4 h", "result": "6.33±1.57"}, {"measurement": "Tumor-to-organ ratio, Spleen", "setting": "[5]; 4 h", "result": "1.54±0.40"}, {"measurement": "Tumor-to-organ ratio, Stomach", "setting": "[5]; 4 h", "result": "0.27±0.05"}, {"measurement": "whole-body retention", "setting": "[5]; 4 h", "result": "54.04 ± 3.57", "unit": "% ID"}, {"measurement": "radioactivity at 1 h remained in the tumor at 4 h", "setting": "[5]; 4 h relative to 1 h", "result": 62, "unit": "%"}, {"measurement": "excretion route", "setting": "[5]", "result": "excreted to a larger extent via the hepatobiliary system"}, {"measurement": "stability in PBS", "setting": "[6]", "result": "stable"}]}
